The subject of data set [1] is Mycobacterium tuberculosis. Nature of the data set: Antimycobacterial activity against Mycobacterium tuberculosis H37Rv ATCC 27294 after 7 days by MABA method. It counts as functional. Particulars: H37Rv ATCC 27294, 168 h. Summed up: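 Inoculum from fresh LJ culture resuspended in 7H9-S (7H9 broth, 0.1% casitone, 0.5% glycerol, OADC), adjusted to McFarland No. 1 and diluted 1:20. Drug stocks diluted in 7H9-S to four-fold the highest final concentration. Plates sealed and incubated at 37 °C in normal atmosphere for 7 days, then alamar blue added.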

The nature of data set [2]: Cytotoxicity against HEK293T cells assessed as inhibition of cell growth at 50 ug/mL after 72 hrs by MTT assay. It counts as cell-based, HEK-293T. Particulars: human, read-out: GI. Summed up:
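HEK-293T cells exposed to each compound at one concentration (50) for 72 h. Viability was read from cellular conversion of MTT to formazan using a non-radioactive cell proliferation kit, and the result is given as percentage inhibition of cells.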
(Tetrazolium dyes change colour on reduction, which living cells bring about.)

≈ marks a conversion by molar mass, not a printed value.

A word on the MIC: it is the least concentration at which growth counts as inhibited. For the compound `Cn1cc(-c2ccc3nc(C(=O)NCc4ccc(F)cc4)cn3c2)cn1`, the MIC in data set [1] was found to be 25 µg/mL (≈ 71.6 µM). Besides, the inhibition at 72 h, 50 ug/mL in data set [2] stood at 36.1%.

Compound `Nc1ncccc1-c1ccc2nc(C(=O)NCc3ccc(F)cc3)cn2c1` displayed an MIC in data set [1] of 25 µg/mL (≈ 69.2 µM). Moreover, the inhibition at 72 h, 50 ug/mL in data set [2] was found to be 40.8%.

In the case of `O=C(NCc1ccc(F)cc1)c1cn2cc(-c3cccc4ncccc34)ccc2n1`, the MIC in data set [1] was determined as 25 µg/mL (≈ 63.1 µM). Also, the inhibition at 72 h, 50 ug/mL in data set [2] was 28.1%.

For the compound `O=C(O)CCc1ccc(-c2ccc3nc(C(=O)NCc4ccc(F)cc4)cn3c2)cc1`, the MIC in data set [1] is more than 50 µg/mL.

In data set [1], `Cn1cc(-c2ccc3nc(C(=O)NCc4ccco4)cn3c2)cn1` gave an MIC of more than 50 µg/mL.

On to `Nc1ncccc1-c1ccc2nc(C(=O)NCc3ccco3)cn2c1`, for which, in data set [1], the MIC amounted to 25 µg/mL (≈ 75 µM). Further, the inhibition at 72 h, 50 ug/mL in data set [2] was determined as 26.1%.

Take `O=C(NCc1ccco1)c1cn2cc(-c3cccc4ncccc34)ccc2n1`: the MIC in data set [1] is 25 µg/mL (≈ 67.9 µM). Also, the inhibition at 72 h, 50 ug/mL in data set [2] was determined as 24.8%.

In turn, `O=C(NCc1ccco1)c1cn2cc(-c3cnn(CCN4CCOCC4)c3)ccc2n1` came in with an MIC in data set [1] of 12.5 µg/mL (≈ 29.7 µM). Besides, in data set [2], the inhibition at 72 h, 50 ug/mL worked out at 34.1%.

Compound `CN1CCN(C(=O)c2ccc(-c3ccc4nc(C(=O)NCc5ccco5)cn4c3)cc2)CC1` had a minimal inhibitory concentration (MIC) in data set [1] of 25 µg/mL (≈ 56.4 µM). Besides, the inhibition at 72 h, 50 ug/mL in data set [2] was 30.1%.

Turning to `O=C(NCc1ccncc1)c1cn2cc(-c3ccc(Cl)cc3)ccc2n1`, in data set [1], the minimal inhibitory concentration (MIC) was 6.25 µg/mL (≈ 17.2 µM). For the same compound, in data set [2], the inhibition at 72 h, 50 ug/mL worked out at 26.1%.

In turn, `COc1ccccc1-c1ccc2nc(C(=O)NCc3ccncc3)cn2c1` registered a minimal inhibitory concentration (MIC) in data set [1] of 12.5 µg/mL (≈ 34.9 µM). Moreover, the inhibition at 72 h, 50 ug/mL in data set [2] amounted to 31.6%.

In data set [1], `Cn1cc(-c2ccc3nc(C(=O)NCc4ccc5c(c4)OCO5)cn3c2)cn1` yielded an MIC of 6.25 µg/mL (≈ 16.6 µM). The inhibition at 72 h, 50 ug/mL in data set [2] came out at 25.6%.

In turn, `O=C(NC1CC1)c1cn2cc(-c3cnn(CCN4CCOCC4)c3)ccc2n1` had an MIC in data set [1] of 25 µg/mL (≈ 65.7 µM). In addition, the inhibition at 72 h, 50 ug/mL in data set [2] stood at 29.1%.

`O=C(NCc1ccc(C(F)(F)F)cc1)c1cn2cc(-c3cccc4ncccc34)ccc2n1`: the MIC in data set [1] was 25 µg/mL (≈ 56 µM). Also, the inhibition at 72 h, 50 ug/mL in data set [2] stood at 37.8%.

Regarding `O=C(NCc1ccc(C(F)(F)F)cc1)c1cn2cc(-c3cnn(CCN4CCOCC4)c3)ccc2n1`, the minimal inhibitory concentration (MIC) in data set [1] turned out to be 12.5 µg/mL (≈ 25.1 µM). In addition, in data set [2], the inhibition at 72 h, 50 ug/mL was determined as 22.2%.

As for `O=C(NC1CCOCC1)c1cn2cc(-c3cnn(CCN4CCOCC4)c3)ccc2n1`, the MIC in data set [1] amounted to 6.25 µg/mL (≈ 14.7 µM). Besides, in data set [2], the inhibition at 72 h, 50 ug/mL turned out to be 30.1%.

For `NNC(=O)c1ccncc1` [ISONIAZID], the MIC in data set [1] stood at 0.36 µg/mL (≈ 2.63 µM).

Consider `CO[C@H]1/C=C/O[C@@]2(C)Oc3c(C)c(O)c4c(O)c(c(/C=N/N5CCN(C)CC5)c(O)c4c3C2=O)NC(=O)/C(C)=C\C=C\[C@H](C)[C@H](O)[C@@H](C)[C@@H](O)[C@@H](C)[C@H](OC(C)=O)[C@@H]1C` [RIFAMPIN], for which the MIC in data set [1] turned out to be 0.02 µg/mL (≈ 0.0243 µM).

By MIC50 is commonly meant the lowest concentration that inhibits either 50% of growth or 50% of the strains tested, depending on the study. High values mean weaker potency, low ones greater potency. The compound `CCc1nc2ccc(Cl)cn2c1C(=O)NCc1ccc(N2CCC(c3ccc(OC(F)(F)F)cc3)CC2)cc1` [TELACEBEC] had an MIC50 in data set [1] of 2.7 nM (≈ 1.5 ng/mL).

(Values after ChEMBL document CHEMBL3351487, “Synthesis, molecular docking and anti-mycobacterial evaluation of new imidazo[1,2-a]pyridine-2-carboxamide derivatives” (Eur J Med Chem, 2015).)
